Rows were chosen to be rich in hits. Some 3.7% of all compounds tested hit in one or more screens of this group.
14-3-3 Bad inh: inhibitors of 14-3-3 zeta/Bad binding, primary screen, biochemical, TR-FRET, bovine 14-3-3 zeta; actives 0.71% (n = 220,000); inhibition, % at 21.7 µM; AID 781, 2007; TR-FRET 14-3-3zeta/Dy647-pBad peptide displacement, 1 h; 14-3-3 protein zeta/delta (Bos taurus), P63103;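 active = inhibition above about 70%, limit read from the data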;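 also: 0% = full 14-3-3 plus peptide FRET controls and 100% = background without 14-3-3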
Target sequence (P63103 whole entry, looked up): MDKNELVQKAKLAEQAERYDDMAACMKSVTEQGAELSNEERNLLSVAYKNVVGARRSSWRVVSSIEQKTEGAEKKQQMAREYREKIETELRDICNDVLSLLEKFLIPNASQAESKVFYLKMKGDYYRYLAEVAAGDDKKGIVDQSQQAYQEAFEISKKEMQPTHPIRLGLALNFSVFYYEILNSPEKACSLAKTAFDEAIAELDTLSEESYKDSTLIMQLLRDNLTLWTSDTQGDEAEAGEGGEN
NCF1 inh: p47phox/p22phox peptide binding inhibitors, primary screen, biochemical, uHTS, NADPH oxidase regulatory subunit. Neutrophil cytosol factor 1 (Homo sapiens), P14598. fluorescence polarization, 2 h. inhibition, % at 24.7 µM. actives 0.53% (n = 220,000);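 also: 0% = p47phox with labelled peptide and 100% = labelled peptide alone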
eIF4E-4G inh: eIF4E–eIF4G protein interaction inhibitors, primary screen, biochemical, uHTS, TR-FRET, eIF4GI fragment; Eukaryotic translation initiation factor 4E (Mus musculus) + Eukaryotic translation …; TR-FRET eIF4E-eIF4GI(517-606) binding, 2 h; inhibition, % at 21.7 µM; actives 0.37% (n = 220,000); AID 782, 2007;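 also: 0% = full FRET control wells and 100% = background wells lacking eIF4GI fragment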
RBBP9 inhibitor: human RBBP9 inhibitors, primary screen, biochemical, fluorescence polarization, FP-Rh probe, HTS; Serine hydrolase RBBP9 (Homo sapiens), O75884; recombinant RBBP9; inhibition, % at 7.94 µM; actives 0.2% (n = 220,000);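 active = inhibition above the campaign mean of all tested compounds plus 3 SD, cut at about 14% in these data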;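 also: plate controls were DMSO wells with RBBP9 for no effect and wells lacking RBBP9 protein for full effect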
Target sequence (O75884 whole entry, looked up): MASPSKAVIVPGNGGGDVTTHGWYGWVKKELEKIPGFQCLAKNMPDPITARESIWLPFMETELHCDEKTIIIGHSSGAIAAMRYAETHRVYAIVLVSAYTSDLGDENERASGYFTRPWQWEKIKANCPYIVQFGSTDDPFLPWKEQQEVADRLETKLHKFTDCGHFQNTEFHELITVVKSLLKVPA
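Controls: DMSO-treated enzyme wells and wells lacking RBBP9 | Material: RBBP9 protein | Technique: Fluorescence polarization | Replication: Single well per compound, no replicates | Buffer or medium: Tris-NaCl-Pluronic buffer, pH 8.0 | Timing: 30 min compound preincubation, 45 min probe labeling, 25 °C | Read-out basis: Percent inhibition from mP, scaled between DMSO and no-protein wells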
EBV gp42 block: Epstein-Barr virus gp42 inhibitors, primary screen, biochemical, uHTS, fluorescence polarization; Glycoprotein 42 (Epstein-Barr virus (strain AG876)), Q1HVG2; Fluorescence polarization binding assay, mP read-out; inhibition, % (tested at 21.74 µM); actives 0.42% (n = 220,000); AID 1085, 2008; in the data active = inhibition above about 50%
Target sequence (Q1HVG2 whole entry, looked up): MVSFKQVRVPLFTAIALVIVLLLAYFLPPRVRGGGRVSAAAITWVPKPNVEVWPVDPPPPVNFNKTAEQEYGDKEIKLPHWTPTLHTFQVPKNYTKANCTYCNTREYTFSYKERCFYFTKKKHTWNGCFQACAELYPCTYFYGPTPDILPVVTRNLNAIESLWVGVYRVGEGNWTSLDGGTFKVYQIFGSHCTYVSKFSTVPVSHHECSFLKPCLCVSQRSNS
WT yeast gro inh: growth inhibition of WT strain, primary screen, mitochondrial fusion inhibitor project, WT and mutant strains, chemical genetic. actives 2.1% (n = 190,000). AID 1362, 2008. mitochondrial fusion phenotypic screen. inhibition, % at 10 µM; in the data active = inhibition above about 58%; tested in S. cerevisiae
The depositor's hits bear a star; · = no result given; + = active, no number; ! = a repeat was not active; [ ] = another dose, or the depositor's remark.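 The calls were made as follows, unless noted: active = inhibition above about 30% (limit read from the data); inactive = the rest.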

SMILES | 14-3-3 Bad inh | NCF1 inh | eIF4E-4G inh | RBBP9 inhibitor | EBV gp42 block | WT yeast gro inh
COC(=O)c1cc2c(C)c(C)c3ccccn3c-2c1C(=O)OC | -28 | -32 | -18 | -4 | 50* | 4
O=C(Nc1ccc(Cl)c(Cl)c1)c1ccc(Cn2cc(Cl)cn2)cc1 | 9 | -18 | 2 | -27 | -14 | 78*
Nc1cc(Nc2ccc(Br)cc2)nc(N)n1 | -7 | -22 | 5 | 1 | 34 | ·
COCCSc1nnc(NC(=O)c2ccc([N+](=O)[O-])cc2)s1 | -7 | -6 | 1 | -6 | -25 | 3
CC(C)[C@H](NC(=O)NCc1ccc(F)cc1)C(=O)O | 2 | -4 | -4 | -6 | -17 | ·
CCn1c(-c2csc(C(C)C)c2)n[nH]c1=S | -2 | -5 | 14 | -10 | -26 | 3
COc1ccc(-n2c(Cc3cccn3C)nnc2SCC(=O)Nc2cccc(F)c2)cc1 | 6 | -5 | 62*[fluorescence artefact?] | -10 | -20 | 3
O=C(NCc1ccc(/C=c2\sc3n(c2=O)CCN=3)o1)C(=O)Nc1ccccc1 | -9 | -28 | 23 | -8 | 23 | -11
C=CCN1C(=O)/C(=C/c2ccc(N(C)C)cc2)S/C1=N\c1nnc(CC)s1 | 7 | -55 | 0 | -8 | 53* | -11
CCN1CCN(C(=O)C(=O)c2c(C)[nH]c3ccccc23)CC1 | -14 | 2 | -1 | -2 | 11 | -7
Oc1cc2c(cc1C(c1ccc(Br)cc1)N1CCCC1)OCO2 (stereo not drawn) | 30 | 3 | 44* | -1 | 0 | 21
Brc1ccc(CSc2nnc(Cc3c[nH]c4ccccc34)o2)cc1 | 17 | -15 | -2 | -7 | 2 | 68*
O=C(Nc1cc([N+](=O)[O-])ccc1F)c1cccs1 | -11 | 75* | 12 | -2 | -7 | 5
CS(=O)(=O)N1N=C(c2ccccc2)CC1c1ccc2c(c1)OCO2 (stereo not drawn) | 1 | -254 | -4 | -7 | 91* | 5
O=C(NCCCO)Nc1ccc2nc(-c3ccco3)c(-c3ccco3)nc2c1 | 28 | -76 | 48* | 8 | 67* | 10
Cc1cccc(Cn2nc(-n3cccc3)c3c(C)cc(C)nc32)c1 | -14 | -14 | 2 | -9 | -13 | 62*
Cc1ccc(NC(=O)CN2C(=O)N/C(=C/c3cccn3-c3ccc(C(=O)O)cc3)C2=O)cc1 | 38 | -43 | 34* | -3 | 50 | -6
O=C(Nc1c(O)c2ccccc2[nH]c1=O)c1ccco1 | 5 | 2 | -3 | -3 | -9 | ·
O=C(NCC1CCCO1)c1cc(-c2ccco2)nc2ccccc12 (stereo not drawn) | -1 | -1 | 12 | 0 | -4 | -1
CC1CCc2cccc3c2N1c1cc(C#N)c(C#N)cc1O3 (stereo not drawn) | -8 | -12 | -3 | -4 | 116* | 10
CCCc1cc(=O)n(-c2nc3ccccc3s2)[nH]1 | -8 | -20 | -6 | 4 | 69* | ·
CCCCNC(=S)N1CCN(Cc2ccc3c(c2)OCO3)CC1 | 41 | -7 | 6 | -3 | -18 | -4
O=C(CNC(=O)C1CCCCC1)Nc1ccccc1Cl | 13 | 53* | -3 | -3 | -3 | 16
CC(=O)N1c2c(ccc3ccccc23)C(C)CC12CCCCC2 (stereo not drawn) | 4 | -2 | 1 | -7 | 0 | 49
c1ccc(-c2noc(-c3ccc4c(c3)OCO4)n2)nc1 | -3 | -11 | 4 | -5 | -9 | 64*
SMILES | 14-3-3 Bad inh | NCF1 inh | eIF4E-4G inh | RBBP9 inhibitor | EBV gp42 block | WT yeast gro inh
CC1CCCCN1C(=O)C12CCC(C)(/C(=N/O)C1)C2(C)C (stereo not drawn) | 9 | 37* | 1 | -3 | -3 | 2
Cc1nn(C(C)(C)C)c(OC(=O)c2cccs2)c1Sc1ccccc1 | 13 | -9 | 1 | 1 | -1 | 83*
CSc1nc2ccc(NS(=O)(=O)c3cccc(Cl)c3Cl)cc2s1 | 6 | -30 | 1 | -7 | -2 | 81*
O=C(Nc1cccc(C(=O)O)c1)/C(=C/c1ccc([N+](=O)[O-])cc1)NC(=O)c1ccccc1 | -7 | -2 | -2 | 0 | -2 | -12
Cc1cccc(-c2nnc(SCC3CNC(=O)O3)n2-c2ccc(Cl)cc2)c1 (stereo not drawn) | -11 | -3 | 45* | -10 | 1 | 5
COc1ccc(CNS(=O)(=O)c2ccccc2Br)cc1 | -1 | -4 | -6 | · | -4 | ·
Cc1cccc(N2CCN(C(=S)NCCc3ccccc3)CC2)c1C | -15 | -4 | 0 | -8 | 8 | 8
Cn1c(=O)c(=O)n(C)c2cc(S(=O)(=O)N3CCCC3C(=O)NCc3cccs3)ccc21 (stereo not drawn) | 2 | -8 | -2 | -2 | -7 | ·
COc1ccc(N(C(=O)c2ccco2)S(=O)(=O)c2ccccc2)cc1 | -12 | -4 | 9 | -5 | 7 | 27
CC(C)[C@H]1C=C(C(=O)O)O[C@@H](OCCCCO)C1 | 1 | -20 | 8 | · | -10 | ·
CCOC(=O)C1=C(O)CSC1=Nc1ccc(Cl)cc1 | 1 | + | -2 | -5 | -5 | 28
Cc1ccc(S(=O)(=O)N(C)C)cc1NC(=O)c1cccnc1Oc1ccccc1 | -10 | -10 | -5 | -6 | -6 | ·
O=C1C(Cl)=C(N2CCCCC2)C(=O)C(Cl)=C1c1cnc(N2CCCCC2)s1 | 27 | 10 | 37*[fluorescence artefact?] | 1 | -21 | 8
O=C1CCCCC1C(Nc1ccc(Br)cc1)c1ccccc1 (stereo not drawn) | -13 | -17 | 0 | 2 | -12 | 65*
CCCOP(=O)(c1ccc(N(C)C)cc1)C(Nc1ccccc1)c1ccc(N(C)C)cc1 (stereo not drawn) | 7 | -31 | 0 | 3 | -22 | 18
CC(=O)Oc1cccc2c1C(=O)c1c(OC(C)=O)cc(C(=O)O)cc1C2=O | 41 | 3 | 6 | -2 | -20 | 20
CN(C(=O)c1ccc2c(Cl)c3c(nc2c1)CCC3)c1ccccc1 | -1 | 9 | -2 | -11 | 15 | 37
N#CC(C#N)=C1C=CC=CN1/C(=C\c1ccccc1Cl)C(=O)c1ccccc1 | 18 | -29 | 5 | -9 | 21 | 67*
CCN(C(=O)c1cccs1)c1nnc(-c2ccncc2)s1 | 9 | 0 | -2 | -6 | -10 | 1
CC1(c2cccc3ccccc23)NC(=O)N(CC(=O)NC2CCS(=O)(=O)C2)C1=O (stereo not drawn) | -7 | -11 | 4 | -6 | -4 | 11
CC(=O)Nc1ccc(N2CCc3c(C)c(C#N)c4nc5ccccc5n4c32)cc1 | -10 | -40 | 17 | 1 | 59* | 5
O=C(Cc1c(Cl)cccc1Cl)OCC(=O)N1CCN(C(=O)c2ccco2)CC1 | -10 | -6 | -1 | -4 | 5 | -19

Source: PubChem BioAssay
